The subject of one assay is KDM5B and KDM5C. The settings on record: ref Horton et al., 2016; cited from earlier work.
The target in another assay is full-length KDM6A (Homo sapiens, UniProt O15550). Put plainly: AlphaScreen demethylase assay, KDM6A. In kind it is biochemical. Particulars: at 50 μM, the highest inhibitor concentration tested. The essentials:
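Full-length KDM6A demethylase activity measured by AlphaScreen with test compound up to 50 μM, the highest concentration tested. Two independent experiments; average and S.E. reported.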
For orientation: Bead proximity is the source of the signal in Alpha formats.

For assay [1], the system named is KDM4A catalytic domain (residues 1-350). Put plainly: Demethylase inhibition, KDM4A catalytic domain. The format is biochemical.
Assay [2] deals with Flag-tagged full-length KDM5A (Homo sapiens, UniProt P29375). Put plainly: AlphaLISA / AlphaScreen demethylase assay, KDM5A. The format is biochemical. The settings on record: nanomolar enzyme concentration; two independent assays. The essentials: (§1)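 Full-length human enzymes, Flag-tagged and purified from Sf21 insect cells, assayed for demethylation by AlphaScreen.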
Assay [3] has as its target Flag-tagged full-length KDM5C (Homo sapiens, UniProt P41229). Put plainly: AlphaLISA / AlphaScreen demethylase assay, KDM5C. The settings on record: nanomolar enzyme concentration; two independent assays. In kind it is biochemical. The essentials: as §1
The target in assay [4] is KDM6B catalytic domain (residues 1043-1682) (Homo sapiens, UniProt O15054). Description: AlphaScreen demethylase assay, KDM6B. Particulars: at 50 μM, the highest inhibitor concentration tested. The format is biochemical. The essentials:
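Purified KDM6B catalytic domain (residues 1043-1682) was assayed by AlphaScreen for demethylase activity across a test-compound concentration series, with 50 μM the highest concentration tested. IC50 was averaged from 4 independent experiments, with S.E.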

Assay [5] deals with Flag-tagged full-length KDM5B (Homo sapiens, UniProt Q9UGL1). Description: AlphaLISA / AlphaScreen demethylase assay, KDM5B. The format is biochemical. The settings on record: nanomolar enzyme concentration; two independent assays. The essentials:
as §1

Assay [6] has as its system MCF7 cells. Description: Real time RT-PCR of KDM5 target genes, MCF7. The settings on record: 5 μM for 3 days. The format is cell-based, human. The essentials:
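MCF7 cells were exposed to DMSO or 5 μM test compound for 3 days. BRCA1, STK6, BUB3, BUB1B, MT1F and MT1H mRNA levels were then quantified by real-time RT-PCR, with SEM error bars.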
For orientation: Real-time PCR tracks product formation cycle by cycle.

Another assay has as its system PC9 lung cancer cells. Put plainly: Colony formation assay, PC9. The format is cell-based, human. Particulars: 5 μM.
Assay [7] has as its system MCF7 cells. Put plainly: Colony formation assay, MCF7. The format is cell-based, human. Particulars: 5 μM. The essentials:
(§2)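 Cells were treated with DMSO or 5 μM test compound and colonies quantified by image intensity. Percent intensity was normalized to the average percent intensity of DMSO-treated cells, with SEM error bars. Data are from biological duplicate experiments, each run in triplicate.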

Assay [8] relates to MCF7 cells. Put plainly: Western blot of global histone methylation, MCF7. The format is cell-based, human. Particulars: 5 μM, 3 days. The essentials:
(§3)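 Cells were exposed to DMSO or 5 μM test compound for 3 days and histone marks detected by western blot. Fold is H3K4me3 band intensity over total H3, normalized to the DMSO control. Data are from biological duplicate experiments, each run in duplicate.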
Background: Immunoblotting shows a protein as a band on a membrane.

Assay [9] concerns MDA-MB-231 cells. Description: Western blot of global histone methylation, MDA-MB-231. In kind it is cell-based, human. The settings on record: 5 μM, 3 days. The method, boiled down: as §3
In assay [10] the test system is MCF10A immortalized, non-transformed mammary epithelial cells. Put plainly: Colony formation assay, MCF10A. The format is cell-based, human. The settings on record: 5 μM.
The subject of assay [11] is MDA-MB-231 cells. Put plainly: Colony formation assay, MDA-MB-231. In kind it is cell-based, human. The settings on record: 5 μM. The method, boiled down:
as §2

In the next assay the test system is BT474 cells. Put plainly: Colony formation assay, BT474. The format is cell-based, human. Particulars: 5 μM. The essentials:
as §2

In another assay the test system is ZR-75-1 cells. Description: Colony formation assay, ZR-75-1. In kind it is cell-based, human. The settings on record: 5 μM. The essentials: as §2

The values that follow come from publication PMC4958579 (Cell chemical biology, 2016).

Chain of Flag-tagged full-length KDM5C (P41229 whole entry, the tested form may be a part): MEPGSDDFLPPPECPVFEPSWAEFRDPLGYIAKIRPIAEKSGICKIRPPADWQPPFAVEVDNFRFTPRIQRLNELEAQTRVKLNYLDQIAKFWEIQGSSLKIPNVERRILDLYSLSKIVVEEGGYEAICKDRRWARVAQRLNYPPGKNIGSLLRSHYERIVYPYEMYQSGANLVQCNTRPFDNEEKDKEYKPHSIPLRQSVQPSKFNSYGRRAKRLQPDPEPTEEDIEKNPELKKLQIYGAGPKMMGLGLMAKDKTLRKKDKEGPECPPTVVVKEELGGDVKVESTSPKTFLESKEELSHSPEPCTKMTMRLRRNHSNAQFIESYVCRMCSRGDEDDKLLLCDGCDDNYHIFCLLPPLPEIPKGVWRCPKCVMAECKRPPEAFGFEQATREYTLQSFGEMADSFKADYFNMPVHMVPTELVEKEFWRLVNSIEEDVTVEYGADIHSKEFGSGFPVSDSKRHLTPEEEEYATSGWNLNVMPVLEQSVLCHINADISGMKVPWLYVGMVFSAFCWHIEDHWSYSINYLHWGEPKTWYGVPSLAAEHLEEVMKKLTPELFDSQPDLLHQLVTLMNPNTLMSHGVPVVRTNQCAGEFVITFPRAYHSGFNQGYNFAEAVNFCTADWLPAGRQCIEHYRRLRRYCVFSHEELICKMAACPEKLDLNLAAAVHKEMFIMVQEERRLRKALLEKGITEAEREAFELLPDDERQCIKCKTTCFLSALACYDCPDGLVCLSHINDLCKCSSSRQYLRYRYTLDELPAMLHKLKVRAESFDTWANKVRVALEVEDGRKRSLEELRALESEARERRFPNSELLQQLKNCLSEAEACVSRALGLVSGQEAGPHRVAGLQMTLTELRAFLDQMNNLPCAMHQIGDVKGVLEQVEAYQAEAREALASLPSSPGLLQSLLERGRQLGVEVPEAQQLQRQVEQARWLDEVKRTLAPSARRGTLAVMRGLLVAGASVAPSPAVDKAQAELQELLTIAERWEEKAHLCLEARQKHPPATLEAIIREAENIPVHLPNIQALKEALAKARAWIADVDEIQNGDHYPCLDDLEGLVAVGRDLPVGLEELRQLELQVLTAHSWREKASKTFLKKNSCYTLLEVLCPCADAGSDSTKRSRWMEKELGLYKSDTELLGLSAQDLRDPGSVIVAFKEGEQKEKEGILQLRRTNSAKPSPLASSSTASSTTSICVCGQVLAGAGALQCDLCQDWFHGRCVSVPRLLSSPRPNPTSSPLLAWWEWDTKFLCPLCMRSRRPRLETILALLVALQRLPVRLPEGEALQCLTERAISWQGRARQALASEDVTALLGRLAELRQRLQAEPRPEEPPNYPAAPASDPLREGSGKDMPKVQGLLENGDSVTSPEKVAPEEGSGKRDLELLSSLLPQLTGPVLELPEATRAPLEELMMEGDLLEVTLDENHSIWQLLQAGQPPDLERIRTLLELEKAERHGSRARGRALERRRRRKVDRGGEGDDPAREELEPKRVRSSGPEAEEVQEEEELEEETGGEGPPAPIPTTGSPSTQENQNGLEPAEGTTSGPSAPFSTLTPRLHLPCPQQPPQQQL
Chain of full-length KDM6A (O15550 whole entry, species assumed): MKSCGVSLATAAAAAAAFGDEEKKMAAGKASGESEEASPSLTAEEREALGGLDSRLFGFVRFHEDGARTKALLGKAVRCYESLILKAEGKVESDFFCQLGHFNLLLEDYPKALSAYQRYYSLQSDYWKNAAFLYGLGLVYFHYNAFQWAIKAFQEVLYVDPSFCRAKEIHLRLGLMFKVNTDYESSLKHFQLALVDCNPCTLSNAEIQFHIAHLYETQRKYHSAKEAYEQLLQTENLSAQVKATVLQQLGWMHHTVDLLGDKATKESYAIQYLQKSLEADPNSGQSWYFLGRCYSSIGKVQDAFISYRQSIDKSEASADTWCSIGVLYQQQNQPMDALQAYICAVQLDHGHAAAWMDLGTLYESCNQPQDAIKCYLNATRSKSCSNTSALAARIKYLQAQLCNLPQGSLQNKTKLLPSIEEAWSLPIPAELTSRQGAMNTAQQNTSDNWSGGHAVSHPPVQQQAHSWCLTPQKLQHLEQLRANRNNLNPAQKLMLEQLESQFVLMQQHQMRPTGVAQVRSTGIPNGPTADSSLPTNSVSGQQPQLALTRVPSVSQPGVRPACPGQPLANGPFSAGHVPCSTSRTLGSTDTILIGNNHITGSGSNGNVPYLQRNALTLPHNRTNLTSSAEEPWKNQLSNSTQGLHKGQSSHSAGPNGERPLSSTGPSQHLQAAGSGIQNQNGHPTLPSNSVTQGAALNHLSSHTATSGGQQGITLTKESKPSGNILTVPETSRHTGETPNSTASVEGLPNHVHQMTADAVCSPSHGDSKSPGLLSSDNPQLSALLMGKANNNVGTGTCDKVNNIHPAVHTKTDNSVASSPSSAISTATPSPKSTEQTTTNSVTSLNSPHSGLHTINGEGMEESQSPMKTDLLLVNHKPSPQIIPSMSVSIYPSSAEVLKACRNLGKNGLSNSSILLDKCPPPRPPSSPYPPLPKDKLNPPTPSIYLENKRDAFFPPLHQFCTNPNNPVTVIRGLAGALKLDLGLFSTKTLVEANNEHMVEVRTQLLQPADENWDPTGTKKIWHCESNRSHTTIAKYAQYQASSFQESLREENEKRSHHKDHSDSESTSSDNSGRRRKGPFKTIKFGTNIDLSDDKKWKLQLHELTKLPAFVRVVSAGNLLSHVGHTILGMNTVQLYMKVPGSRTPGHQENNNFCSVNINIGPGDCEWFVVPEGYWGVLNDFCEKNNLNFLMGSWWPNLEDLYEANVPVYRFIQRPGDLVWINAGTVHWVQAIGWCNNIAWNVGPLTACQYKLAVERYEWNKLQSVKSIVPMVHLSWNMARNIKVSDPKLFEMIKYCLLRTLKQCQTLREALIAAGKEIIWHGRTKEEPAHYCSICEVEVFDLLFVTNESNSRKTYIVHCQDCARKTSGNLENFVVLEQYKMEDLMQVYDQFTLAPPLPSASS
Chain of Flag-tagged full-length KDM5B (Q9UGL1 whole entry): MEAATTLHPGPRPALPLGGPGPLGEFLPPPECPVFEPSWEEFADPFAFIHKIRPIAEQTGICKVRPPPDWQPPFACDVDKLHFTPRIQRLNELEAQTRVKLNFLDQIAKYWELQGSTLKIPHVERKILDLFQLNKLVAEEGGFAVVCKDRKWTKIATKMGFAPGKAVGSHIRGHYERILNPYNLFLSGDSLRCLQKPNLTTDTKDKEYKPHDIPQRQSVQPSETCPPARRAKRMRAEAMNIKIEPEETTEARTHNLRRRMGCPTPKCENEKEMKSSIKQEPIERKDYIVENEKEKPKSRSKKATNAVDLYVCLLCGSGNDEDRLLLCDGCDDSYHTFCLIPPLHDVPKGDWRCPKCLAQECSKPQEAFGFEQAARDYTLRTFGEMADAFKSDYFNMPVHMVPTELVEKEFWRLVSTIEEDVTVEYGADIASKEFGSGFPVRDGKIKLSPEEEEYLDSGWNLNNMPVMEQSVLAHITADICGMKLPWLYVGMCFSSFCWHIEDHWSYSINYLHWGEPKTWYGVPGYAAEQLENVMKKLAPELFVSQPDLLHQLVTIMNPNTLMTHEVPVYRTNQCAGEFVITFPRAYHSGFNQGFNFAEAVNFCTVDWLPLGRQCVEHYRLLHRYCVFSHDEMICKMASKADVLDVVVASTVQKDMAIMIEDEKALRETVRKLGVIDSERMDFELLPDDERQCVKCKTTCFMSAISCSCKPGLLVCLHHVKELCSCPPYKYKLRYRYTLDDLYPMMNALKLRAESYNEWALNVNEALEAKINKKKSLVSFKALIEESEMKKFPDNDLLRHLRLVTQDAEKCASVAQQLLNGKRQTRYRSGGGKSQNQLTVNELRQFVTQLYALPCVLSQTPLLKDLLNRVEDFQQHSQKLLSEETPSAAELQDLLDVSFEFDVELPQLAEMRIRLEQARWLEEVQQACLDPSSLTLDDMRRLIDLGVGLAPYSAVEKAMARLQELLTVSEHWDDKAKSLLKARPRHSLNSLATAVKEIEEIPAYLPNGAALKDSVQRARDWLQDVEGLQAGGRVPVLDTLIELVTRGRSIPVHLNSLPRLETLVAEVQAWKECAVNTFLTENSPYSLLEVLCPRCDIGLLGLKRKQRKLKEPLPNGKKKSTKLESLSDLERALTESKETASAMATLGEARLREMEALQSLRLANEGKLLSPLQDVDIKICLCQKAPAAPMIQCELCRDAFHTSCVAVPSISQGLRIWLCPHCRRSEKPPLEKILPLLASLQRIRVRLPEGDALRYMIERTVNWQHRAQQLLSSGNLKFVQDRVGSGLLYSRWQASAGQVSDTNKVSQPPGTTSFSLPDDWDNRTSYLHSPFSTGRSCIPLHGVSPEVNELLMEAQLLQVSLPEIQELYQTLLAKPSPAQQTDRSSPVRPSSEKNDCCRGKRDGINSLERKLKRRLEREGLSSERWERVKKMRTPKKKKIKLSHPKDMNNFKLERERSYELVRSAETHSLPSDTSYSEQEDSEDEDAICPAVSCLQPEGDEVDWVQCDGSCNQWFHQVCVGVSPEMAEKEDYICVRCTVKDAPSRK
Chain of KDM6B catalytic domain (residues 1043-1682) (O15054 1043-1682 isoform O15054-1): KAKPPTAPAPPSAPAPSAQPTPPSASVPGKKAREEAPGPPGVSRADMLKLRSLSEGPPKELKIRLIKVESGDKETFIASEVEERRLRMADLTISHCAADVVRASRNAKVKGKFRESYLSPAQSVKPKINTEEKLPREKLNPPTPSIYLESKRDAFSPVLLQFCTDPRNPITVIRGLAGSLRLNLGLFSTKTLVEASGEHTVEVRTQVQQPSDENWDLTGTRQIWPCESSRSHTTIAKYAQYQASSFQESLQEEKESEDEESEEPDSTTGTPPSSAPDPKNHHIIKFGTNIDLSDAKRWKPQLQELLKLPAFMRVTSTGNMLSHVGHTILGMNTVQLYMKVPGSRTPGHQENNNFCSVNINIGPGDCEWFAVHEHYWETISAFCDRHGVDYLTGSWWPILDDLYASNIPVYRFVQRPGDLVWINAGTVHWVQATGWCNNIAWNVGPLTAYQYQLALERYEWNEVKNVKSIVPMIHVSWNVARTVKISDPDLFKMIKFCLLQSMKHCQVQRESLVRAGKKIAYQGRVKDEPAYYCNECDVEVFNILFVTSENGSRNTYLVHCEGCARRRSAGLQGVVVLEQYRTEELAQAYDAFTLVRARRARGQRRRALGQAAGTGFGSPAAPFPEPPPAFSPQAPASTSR

For `O=C(O)CCNc1cc(N2CCc3ccccc3CC2)nc(-c2ccccn2)n1` [GSK-J1], in the assay with KDM5B and KDM5C, the “more active against KDM5C than against KDM5B” value was ~ 8.5 fold.

For the compound `Clc1ccc(N/N=C(\c2ccccc2)c2ccccn2)nc1` [JIB-04], the “increased potency against KDM5B compared to KDM5C” value with KDM5B and KDM5C is on record as ~ 8 fold.

Take `CCN(CCN(C)C)C(=O)CNCc1cc(C(=O)O)ccn1` [KDM5-C49]: the “inhibition of KDM6A activity” value on full-length KDM6A is listed as at most 50%. Moreover, in assay [1], the “weaker potency against KDM4A catalytic domain than against KDM5B catalytic domain or full length KDM5B” value is ~ 10 fold. Besides, the “IC50, full-length KDM5A” value in [2] is given as “nanomolar range”. Besides, the “IC50, full-length KDM5C” value in assay [3] is recorded as “nanomolar range”. For the same compound, the “inhibition of KDM6B activity” value in assay [4] is reported as at most 50%. In addition, the “IC50, full-length KDM5B” value in [5] is reported as “nanomolar range”.

Turning to `CCOC(=O)c1ccnc(CNCC(=O)N(CC)CCN(C)C)c1` [KDM5-C70], the “expression of MT1F mRNA” value in the assay on MCF7 cells [6] is recorded as “increase”. Also, the “expression of MT1H mRNA” value in the assay with MCF7 cells [6] is given as “increase”. In addition, the “effect on colony formation” value (in the assay with PC9 lung cancer cells; in [10]; with MDA-MB-231 cells [11]) was “none were significantly affected” in each case. The “growth inhibited (colony formation)” value amounted to 85% in the assay on MCF7 cells [7], 97% with BT474 cells and 70% in the assay with ZR-75-1 cells. The “H3K4me2/me1, H3K27me3, H3K9me3/H3K36me3 levels” value in the assay on MCF7 cells [8] and with MDA-MB-231 cells [9] was “little impact” in each case. Moreover, the “global levels of H3K4me3” value in the assay with MCF7 cells [8] and with MDA-MB-231 cells [9] was “significantly increased” each time.
